# From ChEMBL document CHEMBL3392957, “The discovery of 1,2,3,9b-tetrahydro-5H-imidazo[2,1-a]isoindol-5-ones as a new class of respiratory syncytial virus (RSV) fusion inhibitors. Part 1” (Bioorg Med Chem Lett, 2015)
# Columns and labels:
# [1] = system: Respiratory syncytial virus; assay: Antiviral activity against Respiratory syncytial virus A2 infected in human Hep2 cells assessed as inhibition of virus-induced cytopathicity after 5 days by MTT assay; format: functional, organism-based; settings: A2, HEp-2, 120 h
# Procedure, shortened: (§1)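 HEp2 cells (1.0 × 10⁴/well) infected at low moi (e.g. RSV A2 at moi 0.01) and added to serially diluted compound; 5 days at 37 °C, 5% CO₂. CPE read by MTT (1 mg/ml, 2 h, 37 °C), isopropanol, absorbance 540 nm; EC₅₀ by non-linear regression. SD given where n > 2.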
# [2] = Cytotoxicity against human Hep2 cells after 5 days by MTT assay; format: cell-based, HEp-2
# Procedure, shortened: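 Uninfected HEp2 cells (1.0 × 10⁴/well) with serially diluted compound, 5 days at 37 °C in 5% CO₂; viability by MTT (1 mg/ml, 2 h), isopropanol, absorbance 540 nm; CC₅₀ by non-linear regression.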
# [3] = system: Respiratory syncytial virus; assay: Antiviral activity against Respiratory syncytial virus B1 infected in human Hep2 cells assessed as inhibition of virus-induced cytopathicity after 5 days by MTT assay; format: functional, organism-based; settings: B1, HEp-2, 120 h; procedure, shortened: as §1
# [4] = system: Respiratory syncytial virus; assay: Antiviral activity against wild-type Respiratory syncytial virus A Long infected in human Hep2 cells assessed as inhibition of virus-induced cytopathicity after 5 days by MTT assay; format: functional, organism-based; settings: HEp-2, 120 h; procedure, shortened: as §1
# [5] = system: Respiratory syncytial virus; assay: Antiviral activity against Respiratory syncytial virus A2 infected in human Hep2 cells assessed as inhibition of virus-induced cytopathicity after 5 days by MTT assay relative to alpha-1-acid glycoprotein; format: functional, HEp-2
# Procedure, shortened: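 RSV A2 CPE assay in HEp2 cells (moi 0.01, 5 days, 37 °C, MTT read-out at 540 nm) run with alpha-1-acid glycoprotein at 1.5 mg/mL; result expressed as fold shift in EC₅₀ versus the assay without AAG.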
# [6] = Kinetic solubility of the compound at pH 2 by nephelometry; format: physicochemical; settings: buffer, read-out: Kinetic_solubility
# Procedure, shortened: (§2)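 Kinetic solubility by nephelometry, at pH 2 and pH 6.5; reported as a range in μg/mL.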
# [7] = Kinetic solubility of the compound at pH 6.5 by nephelometry; format: physicochemical; settings: buffer, read-out: Kinetic_solubility; procedure, shortened: as §2
# [8] = Lipophilicity, log D of the compound in octanol saturated mobile phase at pH 7.4 by chromatographic method; format: physicochemical
# Procedure, shortened: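 Effective logD determined chromatographically on a SUPELCOSIL LC-ABZ column with octanol-saturated mobile phase, pH 7.4.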
# [9] = Plasma protein binding in rat; format: ADME, cell-free; settings: read-out: PPB (converted)
# [10] = Cmax in Sprague-Dawley rat at 19 mg/kg, po as suspension with hydroxypropylmethylcellulose; format: ADME, organism-based; set-up: dose 19 mg/kg, route oral; settings: in vivo
# Procedure, shortened: (§3)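 Male Sprague-Dawley rats, n = 2, given a single oral dose. Plasma pharmacokinetics were analysed for Cmax (µM), terminal half-life (hr) and oral bioavailability F (%). The oral bioavailability estimate draws on a separate intravenous arm, also with n = 2 rats.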
# [11] = Elimination half life in Sprague-Dawley rat at 19 mg/kg, po as suspension with hydroxypropylmethylcellulose; format: ADME, organism-based; set-up: dose 19 mg/kg, route oral; settings: in vivo, read-out: beta t1/2; procedure, shortened: as §3
# [12] = Oral bioavailability in Sprague-Dawley rat at 19 mg/kg as suspension with hydroxypropylmethylcellulose; format: ADME, organism-based; settings: in vivo; procedure, shortened: as §3
# [13] = Total clearance in Sprague-Dawley rat at 2.0 mg/kg, iv in 0.1 M capsitol and 10 to 12.5 % DMSO; settings: in vivo
# [14] = Elimination half life in Sprague-Dawley rat at 2.0 mg/kg, iv in 0.1 M capsitol and 10 to 12.5 % DMSO; settings: in vivo, read-out: beta t1/2
# [15] = Apparent volume of distribution in Sprague-Dawley rat at 2.0 mg/kg, iv in 0.1 M capsitol and 10 to 12.5 % DMSO; settings: in vivo, read-out: Vz
SMILES,EC50 [1],CC50 at 120 h [2],other results
NC(=O)COc1ccc(C23c4ccccc4C(=O)N2CCN3C(=O)c2ccc(F)cc2)cc1 (racemic),1 µM,11 µM,–
CC(=O)COc1ccc(C23c4ccccc4C(=O)N2CCN3C(=O)c2ccc(F)cc2)cc1 (racemic),0.86 µM,> 16 µM,–
O=C(c1ccc(F)cc1)N1CCN2C(=O)c3ccccc3C12c1cccc(Cl)c1 (racemic),0.19 µM,> 18 µM,–
N#CCOc1cccc(C23c4ccccc4C(=O)N2CCN3C(=O)c2ccc(F)cc2)c1 (racemic),3.4 µM,> 17 µM,–
COCCOc1cccc(C23c4ccccc4C(=O)N2CCN3C(=O)c2ccc(F)cc2)c1 (racemic),> 16 µM,> 16 µM,–
O=C1c2ccccc2C2(c3ccc(Cl)cc3)N1CCN2c1ccccc1 (racemic),> 20 µM,> 20 µM,–
O=C1c2ccccc2C2(c3ccc(Cl)cc3)N(Cc3ccc(F)cc3)CCN12 (racemic),> 20 µM,16 µM,–
O=C(Cc1ccc(F)cc1)N1CCN2C(=O)c3ccccc3C12c1ccc(Cl)cc1 (racemic),0.97 µM,> 20 µM,–
O=C(c1ccc(Cl)cc1)N1CCN2C(=O)c3ccccc3C12c1ccc(Cl)cc1 (racemic),3.7 µM,17 µM,–
O=C(Nc1ccccc1)N1CCN2C(=O)c3ccccc3C12c1ccc(Cl)cc1 (racemic),7.1 µM,> 20 µM,–
COc1ccc(NC(=O)N2CCN3C(=O)c4ccccc4C23c2ccc(Cl)cc2)cc1 (racemic),1.6 µM,> 20 µM,–
O=C(NCc1ccccc1)N1CCN2C(=O)c3ccccc3C12c1ccc(Cl)cc1 (racemic),0.73 µM,> 20 µM,–
O=C(NCc1ccc(F)cc1)N1CCN2C(=O)c3ccccc3C12c1ccc(Cl)cc1 (racemic),0.6 µM,10 µM,–
O=C(c1cccc(Cl)n1)N1CCN2C(=O)c3ccccc3C12c1ccc(Cl)cc1 (racemic),0.47 µM,> 17 µM,–
O=C(c1ccco1)N1CCN2C(=O)c3ccccc3C12c1ccc(Cl)cc1 (racemic),0.26 µM,12 µM,–
CC(=O)N1CCN2C(=O)c3ccccc3C12c1ccc(Cl)cc1 (racemic),1.2 µM,> 20 µM,–
CCC(=O)N1CCN2C(=O)c3ccccc3C12c1ccc(Cl)cc1 (racemic),1 µM,> 20 µM,–
CC(C)CC(=O)N1CCN2C(=O)c3ccccc3C12c1ccc(Cl)cc1 (racemic),0.74 µM,> 20 µM,–
O=C1c2ccccc2C2(c3ccc(Cl)cc3)N1CCN2C(=O)C1CC1 (racemic),4.9 µM,> 21 µM,–
COCC(=O)N1CCN2C(=O)c3ccccc3C12c1ccc(Cl)cc1 (racemic),2.7 µM,> 21 µM,–
N#CCC(=O)N1CCN2C(=O)c3ccccc3C12c1ccc(Cl)cc1 (racemic),4.5 µM,> 21 µM,–
O=C(CC1CCCCC1)N1CCN2C(=O)c3ccccc3C12c1ccc(Cl)cc1 (racemic),4.5 µM,14 µM,–
O=C(c1ccc(F)cc1)N1CCN2C(=O)c3ncccc3C12c1ccc(Cl)cc1 (racemic),0.88 µM,> 20 µM,–
O=C(c1ccc(F)cc1)N1CCN2C(=O)c3cccnc3C12c1ccc(Cl)cc1 (racemic),1.2 µM,> 20 µM,–
O=C(c1ccc(F)cc1)N1CCN2C(=O)c3nccnc3C12c1ccc(Cl)cc1 (racemic),> 18 µM,> 18 µM,–
O=C(c1ccc(F)cc1)N1CCN2C(=O)c3cnccc3C12c1ccc(Cl)cc1 (racemic),2.7 µM,> 18 µM,–
O=C(c1ccc(F)cc1)N1CCN2C(=O)c3ccncc3C12c1ccc(Cl)cc1 (racemic),0.23 µM,> 49 µM,EC50 [3]: 0.68 µM; EC50 [4]: 0.22 µM; fold change (FC) [5]: <10; solubility kinetic [6]: 25 µg/mL; solubility kinetic [7]: 12.5 µg/mL; chromatographic logD [8]: 2.8; fraction unbound [9]: 0.27; Cmax [10]: 6.3 µM; half-life [11]: > 24 h; bioavailability [12]: 28%; clearance [13]: 2.7 mL/min/kg; half-life [14]: > 24 h; Vd [15]: 6 L/kg
